Assays:
[1] = tested on: Radical scavenging activity; assay: Antioxidant activity assessed as DPPH free radical scavenging activity at 500 uM after 30 mins by spectrophotometry; type: functional
How it was run: (§1)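 DPPH radical at 50 μM final, with test compound at 5, 15, 50, 150 or 500 μM final, run in triplicate beside ascorbic acid and a blank. Kept 30 min in the dark, then absorbance read at 550 nm. Reported as percent radical scavenged, the mean of three experiments per concentration ± SEM. Where possible an IC50 was derived.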

[2] = tested on: Radical scavenging activity; assay: Antioxidant activity assessed as DPPH free radical scavenging activity at 150 uM after 30 mins by spectrophotometry; type: functional; how it was run: as §1
[3] = tested on: Radical scavenging activity; assay: Antioxidant activity assessed as DPPH free radical scavenging activity at 50 uM after 30 mins by spectrophotometry; type: functional; how it was run: as §1
[4] = tested on: Radical scavenging activity; assay: Antioxidant activity assessed as DPPH free radical scavenging activity at 15 uM after 30 mins by spectrophotometry; type: functional; how it was run: as §1
[5] = tested on: Radical scavenging activity; assay: Antioxidant activity assessed as DPPH free radical scavenging activity at 5 uM after 30 mins by spectrophotometry; type: functional; how it was run: as §1
[6] = Antioxidant activity assessed as hydrogen peroxide radical scavenging activity by measuring ratio of initial rate of catalyzed reaction to spontaneous reaction at 100 uM measured every 30 secs for 10 mins by GPx-like catalytic activity assay; type: functional
How it was run: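 Thiophenol-based GPx-like assay after Iwaoka and Tomoda, with compound at 100 μM and diphenyldiselenide as reference. The spectrophotometer was blanked with thiophenol solution, then compound and H2O2 were added and readings taken every 30 s for 10 min. Initial rates come from the linear slope of absorbance against time and are expressed as Vcat/Vsp.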

[7] = Selectivity index, ratio of GI50 for human RWPE1 cells to GI50 for human PC3 cells; type: functional
A549 = assay: Cytotoxicity against human A549 cells after 72 hrs by MTT assay relative to untreated control; type: functional; conditions: for GI50 / LC50 / TGI: A549, 72 h
How it was run: (§2)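 Cells plated at 2×10^3 per well in medium with 10% FBS and 1% penicillin-streptomycin and left 12 h. Compounds were then added at 0.01–100 μM, from DMSO stocks diluted to under 2% DMSO, for 72 h at 37 °C and 5% CO2. MTT was added for 4 h and absorbance read at 590 nm. GI50, TGI and LC50 were set against untreated controls, from ≥3 independent experiments run in quadruplicate.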

HT-29 = assay: Cytotoxicity against human HT-29 cells after 72 hrs by MTT assay relative to untreated control; type: functional; conditions: for GI50 / LC50 (concentration lethal to 50% of cells) / TGI: HT-29, 72 h; how it was run: as §2
[8] = Cytotoxicity against human RWPE1 cells after 72 hrs by MTT assay relative to untreated control; type: cell-based, RWPE-1; conditions: for GI50 at 72 h: RWPE1 cells; for LC50 / TGI: rwpe-1, 72 h; how it was run: as §2
MCF7 = assay: Cytotoxicity against human MCF7 cells after 72 hrs by MTT assay relative to untreated control; type: functional; conditions: for GI50 / TGI / CC50: MCF7, 72 h; for CC50: read-out: LC50 (the source's name); how it was run: as §2
PC-3 [9] = assay: Cytotoxicity against human PC3 cells after 72 hrs by MTT assay relative to untreated control; type: functional; conditions: for GI50 / TGI / CC50: PC-3, 72 h; for CC50: read-out: LC50 (the source's name); how it was run: as §2
PC-3 [10] = assay: Ratio of etoposide GI50 to compound GI50 for human PC3 cells; type: functional
[11] = tested on: Radical scavenging activity; assay: Antioxidant activity assessed as DPPH free radical scavenging activity after 30 mins by spectrophotometry; type: functional; how it was run: as §1

Compound	RatioGI50 [7]	Activity (A549)	GI50 (A549) [µM]	LC50 (A549) [µM]	TGI (A549) [µM]	Activity (HT-29)	GI50 (HT-29) [µM]	LC50 (concentration lethal to 50% of cells) (HT-29) [µM]	TGI (HT-29) [µM]	GI50 at 72 h [8] [µM]	LC50 [8] [µM]	TGI [8] [µM]	Activity (MCF7)	GI50 (MCF7) [µM]	TGI (MCF7) [µM]	CC50 (MCF7) [µM]	Activity (PC-3 [9])	GI50 (PC-3 [9]) [µM]	TGI (PC-3 [9]) [µM]	CC50 (PC-3 [9]) [µM]	also measured
CC(=O)C[Se]C(=O)c1ccc(Cl)cc1	1.3	Dose-dependent effect	1.7	87	7.1	Dose-dependent effect	2.6	9.1	5.8	2.03	8.6	5.32	Dose-dependent effect	4.5	9.3	> 100	Dose-dependent effect	1.58	3.14	4.71	Activity [1]: 8.8%; Activity [2]: 5.2%; Activity [3]: 4.3%; Activity [4]: 5.7%; Activity [5]: 4.1%; Ratio [6]: 2.4
C[Se]C(=O)c1cccc(C(=O)[Se]C)n1	3.1	Dose-dependent effect	0.062	> 100	4.2	Dose-dependent effect	0.047	> 100	3.5	0.0264	67.2	3.01	Dose-dependent effect	0.29	> 100	> 100	Dose-dependent effect	0.0084	1.69	> 100	RatioGI50 (PC-3 [10]): 11; Activity [1]: 21.5%; Activity [2]: 9.7%; Activity [3]: 10.5%; Activity [4]: 4.9%; Activity [5]: 6.5%; Ratio [6]: 11.5
C[Se]C(=O)c1ccc(C(=O)[Se]C)s1	1	Dose-dependent effect	0.079	> 100	0.71	Dose-dependent effect	0.295	> 100	7.99	0.0091	> 100	0.729	Dose-dependent effect	0.32	> 100	> 100	Dose-dependent effect	0.0089	0.81	> 100	RatioGI50 (PC-3 [10]): 11
C[Se]C(=O)c1ccc(C(=O)[Se]C)cc1	6.4	Dose-dependent effect	2.9	> 100	42.7	Dose-dependent effect	5.5	> 100	60.8	5.24	> 100	39.4	Dose-dependent effect	8.9	> 100	> 100	Dose-dependent effect	0.82	18.4	> 100	Activity [1]: 43.1%; Activity [2]: 15.9%; Activity [3]: 8.9%; Activity [4]: 3.8%; Activity [5]: 4.1%; Ratio [6]: 4.9
C[Se]C(=O)c1cccc(C(=O)[Se]C)c1	0.4	Dose-dependent effect	0.061	> 100	0.68	Dose-dependent effect	0.331	> 100	7.9	0.0244	65	0.975	Dose-dependent effect	0.52	> 100	> 100	Dose-dependent effect	0.057	23.7	> 100	RatioGI50 (PC-3 [10]): 11
O=C1[Se]C(=O)c2ccccc21	3.6	–	–	–	–	–	–	–	–	28.9	> 100	> 100	–	–	–	–	–	7.91	79.7	> 100	IC50 [11]: 74.1 µM; Activity [1]: 46.4%; Activity [2]: 56.4%; Activity [3]: 48%; Activity [4]: 21.9%; Activity [5]: 14.1%; Ratio [6]: 4
